Fh CTSL1 inh: counter-screen for PFM18AAP inhibitors: inhibitors of F. hepatica cathepsin L1; inhibition, % at 5.96 µM; recombinant F. hepatica cathepsin L1, Z-Leu-Arg-MCA fluorescence; 0.49% of 300,000 active;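 active = inhibition above the mean of all tested compounds plus 3 SD, set per screening campaign, cut at about 17% in these data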;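 note: 0% = plate median of test compound wells and 100% = 1 µM Z-Phe-Ala-diazomethylketone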
UBC9 SUMO inh: blocks human SUMOylation mediated by UBC9; 0.36% of 290,000 active; inhibition, % at 35 µM; HTRF SUMOylation assay, SAE1/SAE2 + UBC9, in vitro; P63279; AID 2006; in the data active = inhibition above about 50%, passing the limit was not always enough
UCH37 inh: human UCH37 deubiquitinating enzyme inhibition | inhibition, % (concentration not given with the values) | Q9Y5K5 | 0.33% of 330,000 active | purified proteasome/UCH37, Ub-AMC cleavage fluorescence;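 active = mean inhibition over replicate wells above about 20%, limit read from the data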;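 note: 0% = compound-free wells with enzyme and 100% = wells lacking proteasome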
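Assay system: Proteasome-bound UCH37. Buffer or medium: pH 7.4 Tris-HCl (50 mM) with ovalbumin, ATP-MgCl2, DTT. Incubation: 30 min preincubation with enzyme, 25 min cleavage at room temperature. Measured by: fluorescence, ex 355 nm, em 460 nm. Read-out basis: percent inhibition. Control set: wells without proteasome as full block, compound-free enzyme plus substrate as uninhibited.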
Neddylation inh: inhibitors of human cullin neddylation | AID 651699 | 0.58% of 360,000 active | inhibition, % at 25 µM | TR-FRET cullin neddylation, biochemical; in the data active = inhibition above about 36%
Target sequence (P61081 whole entry, looked up): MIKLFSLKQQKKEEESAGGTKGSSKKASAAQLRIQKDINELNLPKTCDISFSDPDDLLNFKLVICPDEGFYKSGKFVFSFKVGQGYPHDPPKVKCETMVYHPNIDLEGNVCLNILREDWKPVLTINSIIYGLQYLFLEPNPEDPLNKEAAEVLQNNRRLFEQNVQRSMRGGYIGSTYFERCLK
Target sequence (Q13564 whole entry, looked up): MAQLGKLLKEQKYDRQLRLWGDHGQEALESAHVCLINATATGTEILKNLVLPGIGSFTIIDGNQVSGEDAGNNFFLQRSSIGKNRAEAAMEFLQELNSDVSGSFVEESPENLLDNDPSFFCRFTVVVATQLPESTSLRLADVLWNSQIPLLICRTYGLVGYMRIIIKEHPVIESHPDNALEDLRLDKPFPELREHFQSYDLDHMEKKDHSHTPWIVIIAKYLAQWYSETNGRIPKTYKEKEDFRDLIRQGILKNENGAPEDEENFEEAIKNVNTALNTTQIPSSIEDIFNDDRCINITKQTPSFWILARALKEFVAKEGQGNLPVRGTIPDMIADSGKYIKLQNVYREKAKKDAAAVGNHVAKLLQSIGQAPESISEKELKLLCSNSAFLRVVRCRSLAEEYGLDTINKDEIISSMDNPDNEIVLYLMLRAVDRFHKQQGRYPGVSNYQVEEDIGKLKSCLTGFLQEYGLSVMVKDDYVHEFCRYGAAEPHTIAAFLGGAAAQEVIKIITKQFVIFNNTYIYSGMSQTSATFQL
Neddyl conf: cullin neddylation inhibition, confirmation | shares compounds with Neddylation inh | TR-FRET cullin neddylation biochemical assay | calls only at 25 µM | 13% of 1,800 active | AID 652217; in the data active = inhibition above about 40%;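 note: neddylation substrate is the cullin 1 ring ligase complex with SKP2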
* = called active by the depositor; i = inactive; / = no result given; + = active, no number. Compounds with a hit are over-represented: about 1.4% of the library has one in this group of screens.

SMILES	Fh CTSL1 inh	UBC9 SUMO inh	UCH37 inh	Neddylation inh	others
Cn1c(SCC(=O)N2CCCC2)nnc1-c1ccc(S(=O)(=O)N2CCCC2)cc1	1	10	5	14
COc1cccc(/C=C/C(=O)NCc2cn3cc(Cl)ccc3n2)c1OC	-2	13	1	50*	Neddyl conf=i
C=C(Cl)COc1ccc2c(CC)cc(=O)oc2c1	1	6	-39	42*	Neddyl conf=i
CCOC(=O)c1[nH]c2ccccc2c1N=CN(C)C	0	/	-2	1
CCOC(=O)[C@H]1O[C@@H]1C(=O)N[C@@H](CC(C)C)C(=O)NCCC(C)C	106*	2	0	-2
O=C(CCC(=O)Nc1ccc(F)cc1)NN=Cc1ccccc1O	/	/	-32	/
O=C(c1cnn2c(C(F)(F)F)cc(-c3ccc4c(c3)OCO4)nc12)N1CCCCC1	-1	28	-21	44*	Neddyl conf=i
Cc1ccc(NC(=O)Nc2ncccc2C)cc1	-2	0	3	4
Cc1cccc(-n2ncc3c(NCCCO)ncnc32)c1	-1	10	3	39*	Neddyl conf=i
COc1ccc(CCNC(=O)c2ccc3nc4cc(Cl)ccc4c(=O)n3c2)cc1OC	1	6	-67	39*	Neddyl conf=i
COc1cc(C=NNc2cc(=O)n(C)c(=O)n2C)ccc1O	/	/	11	/
COc1cc(/C=C/C(=O)NCc2cccnc2)cc(OC)c1OC	3	-5	-10	47*	Neddyl conf=i
O=C(Cn1cnc2ccccc2c1=O)NN=Cc1ccc(Br)cc1	/	/	3	/
CC(C=NNC(=O)c1ccccc1F)c1ccccc1 (stereo not given)	/	/	1	/
Cc1ccc2nc3ccc(N4CCCCCCC4)nn3c(=O)c2c1	6	29	-1	53*	Neddyl conf=i
Cc1nnsc1-c1onc(C)c1C(=O)ON=Cc1ccc(Cl)cc1	/	/	7	/
CC(C)(C)c1ccc(C(=O)NN=Cc2ccc(OCCCF)cc2)cc1	/	/	-5	/
CCOc1ccccc1C=NNC(=O)CNC(=O)c1ccc(S(=O)(=O)N2CCOCC2)cc1	/	/	3	/
Nc1c(C(=O)N/N=C/c2cccnc2)oc2nc(-c3ccccc3)cc(-c3ccco3)c12	3	28	/	37*	Neddyl conf=i
CC(C)Cc1nc(N2CCN(C(=O)Cc3ccccc3)CC2)c(C#N)c2c1COC(C)(C)C2	/	-2	/	/
CCOC(=O)c1cc(NCc2cccs2)ccc1N1CCOCC1	-2	13	-7	46*	Neddyl conf=i
Cc1ccc2nc(-c3ccc(O)c(O)c3)cn2c1	-1	10	/	18
CC=C1OC(n2cnc3c(N)ncnc32)C(O)C1O (stereo not given)	/	/	/	42*	Neddyl conf=i
O=[N+]([O-])c1ccc(N2CCN(c3ccc(O)cc3)CC2)cn1	0	6	11	-30
Cc1ccc(CNC(=O)c2cc(C3CC3)nc3c2cnn3C(C)C)cc1	/	/	-24	43*	Neddyl conf=i
SMILES	Fh CTSL1 inh	UBC9 SUMO inh	UCH37 inh	Neddylation inh	others
COc1cc(/C=C2\C(=O)NN(c3ccc(C)cc3)C2=O)cc([N+](=O)[O-])c1O	0	20	16	-30
Brc1ccc(-c2nnc(-c3ccco3)o2)cc1	3	27	-10	24
CCC(=O)N(CCC(c1ccco1)c1ccccc1OC)Cc1cccs1 (stereo not given)	2	7	2	7
CCN(CC)CCOC(=O)c1ccc(N/C=C(/C#N)c2nc(-c3ccc(OC)c(OC)c3)cs2)cc1	2	/	12	64*
Fc1ccc(-c2nc3cnccn3c2NC2CCCC2)cc1	-4	54*	-325	/
CCN(CC)C(=O)CN(C#N)c1nc(NC(C)C)nc(NC(C)C)n1	-1	-12	3	-6
CC(=NNC(=O)c1cc(C)nc2ccc(C)cc12)c1ccncc1	/	/	5	/
Cc1ccc(C)c(NC2=C(Cl)C(=O)OC2OC(=O)c2ccco2)c1 (stereo not given)	10	-4	5	-15
O=C(CN1c2cccc3cccc(c23)S1(=O)=O)NC1CCCCC1	/	/	-25	38
Nc1nc2ccccc2n1C(=O)c1ccccc1	-1	15	-11	41*
CCOC(=O)Cn1nc(/C=C/c2ccccc2)ccc1=O	0	13	-26	43*	Neddyl conf=+
Cc1ccc2c(c1)COc1c3ccc(C(=O)NC(C)C)cc3nn1-2	1	24	-14	51*	Neddyl conf=+
Cc1oc(/N=C/c2ccccc2O)c(C#N)c1C	-8	14	/	0
COc1cc(OC)c(NC2=CC(=O)C(=O)c3ccccc32)cc1Cl	23*	23	/	-93
O=C(c1ccc(Br)o1)N1CCN(c2ccc(F)cc2)CC1	-4	-2	2	-10
Cc1ccc(CNS(=O)(=O)c2ccc(F)c(F)c2)n1C	24*	9	6	-2
O=C(NCc1ccc(Cl)cc1)C1CCN(S(=O)(=O)c2ccc(N3CCCC3=O)cc2)CC1	1	-2	-1	-4
COC(=O)Cc1c(C)nc2nc(-c3ccc(OC)cc3)[nH]n2c1=O	-1	0	/	/
CCN(C(=O)CSc1nnc(Cc2ccccc2F)n1N)C1CCS(=O)(=O)C1 (stereo not given)	1	3	27*	1
NC(=S)NN=Cc1cccc(O)c1O	/	/	1	/
Clc1ccc(Nc2nc(NCCN3CCOCC3)nc(N3CCOCC3)n2)cc1	18*	-16	2	3
CCN(CC)c1ccc(C=NNC(=O)c2c(Cl)c(C)nn2C)cc1	/	/	-36	/
CCCNC(=O)c1oc2ccc3c(c2c1C)C(=O)CC(C)(C)O3	2	10	-99	/
O=C(CN1CCN(Cc2ccccc2Cl)CC1)NN=Cc1ccco1	/	/	3	/
O=C(NN=Cc1ccc(OC2CSC2)cc1)c1ccccc1	/	/	2	/
SMILES	Fh CTSL1 inh	UBC9 SUMO inh	UCH37 inh	Neddylation inh	others
CCN(CC)CCCNc1nc(C)cc(COC)c1C#N	0	4	-207	43*	Neddyl conf=i
N/C(=N\O)c1cn(Cc2ccccc2Cl)c2ccccc12	0	10	/	1
Cn1c2ccccc2c(=O)n2c(=O)c3ccccc3cc12	107*	/	/	/
Cc1ccc(C(O)c2ncc(-c3cccc4ccccc34)[nH]2)cc1F (stereo not given)	/	/	/	42*	Neddyl conf=i
COc1cc(/C=C/c2nnc3c4ccccc4ncn23)cc(OC)c1OC	2	16	-170	55*	Neddyl conf=i
CC(=NNC(=O)c1cccs1)c1c(O)cc(C)oc1=O	/	/	5	/
COc1ccccc1/C=N/Nc1cc(C)nc2ccc(C)cc12	2	8	/	40*	Neddyl conf=i
O=C(COC(=O)c1cc(-c2ccc(F)cc2)nc2ccccc12)NCC1CCCO1 (stereo not given)	-15	-3	-77	49*	Neddyl conf=i
CCNC(=S)NN=Cc1ccco1	/	/	5	/
O=C1C(=O)c2ccccc2C(O)=C1c1ccccc1F	1	19	9	-48
COc1ccc(-c2cc(C(=O)NNC(=O)c3csc(N4CCOCC4)n3)c3ccccc3n2)cc1	0	/	-29	42*	Neddyl conf=i
COCC1CCCCN1Cc1cn(-c2ccccc2)nc1-c1ccc2c(c1)OCO2 (stereo not given)	-1	12	2	45*	Neddyl conf=i
Cc1cc(SCC(=O)Nc2ccc(O)cc2)n2ncc(-c3ccccc3)c2n1	-2	19	-40	39*	Neddyl conf=i
Cc1ccc[n+](CC(=O)Nc2cccc([N+](=O)[O-])c2)c1	2	-17	6	-18
